pIC50: −log10 of the molar value. Activity calls are given as the source filed them. No cut-off for these calls is given here.
How the values were obtained:
[1] = biological target: T1, Beta-3 adrenergic receptor (Homo sapiens, UniProt P13945); assay: (§1) Antagonist activity at human beta3 adrenergic receptor expressed in HEK293 cells co-expressing Galpha16 assessed as inhibition of isoproterenol-induced intercellular calcium mobilization pre-incubated for 10 mins before isoproterenol addition by Fluo-4AM dye-based fluorescence assay; format: functional, cell-based; conditions: read-out: EC50 (the source's name)
How it was run: (§2)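 HEK293 cells stably co-expressing Gα16 and human β1, β2 or β3 receptor, seeded 24 h. Loaded with 2.00 µmol/L Fluo-4 AM in HBSS (BSA, glucose, 250 µmol/L sulfinpyrazone, pH 7.4) for 45 min at 37 °C. Compounds added for 10 min at room temperature, then isoproterenol dispensed. Calcium fluorescence read at ex 485/em 525 nm. IC50 taken from dose-response curves.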
Target sequence in this assay (P13945 whole entry): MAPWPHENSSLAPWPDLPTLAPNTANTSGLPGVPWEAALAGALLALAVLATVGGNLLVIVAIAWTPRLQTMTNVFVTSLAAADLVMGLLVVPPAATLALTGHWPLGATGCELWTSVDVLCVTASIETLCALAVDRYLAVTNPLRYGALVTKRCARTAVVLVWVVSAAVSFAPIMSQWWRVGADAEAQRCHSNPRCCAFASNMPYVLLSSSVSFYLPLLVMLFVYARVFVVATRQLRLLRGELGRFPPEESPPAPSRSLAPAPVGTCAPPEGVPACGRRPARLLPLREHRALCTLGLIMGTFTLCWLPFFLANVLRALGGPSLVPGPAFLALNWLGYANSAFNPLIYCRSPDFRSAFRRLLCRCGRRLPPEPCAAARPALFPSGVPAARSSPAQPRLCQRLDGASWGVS

[2] = biological target: Beta-2 adrenergic receptor (Homo sapiens, UniProt P07550); assay: Antagonist activity at human beta2 adrenergic receptor expressed in HEK293 cells co-expressing Galpha16 assessed as inhibition of isoproterenol-induced intercellular calcium mobilization pre-incubated for 10 mins before isoproterenol addition by Fluo-4AM dye-based fluorescence assay; format: functional, cell-based; conditions: read-out: EC50 (the source's name); how it was run: as §2
Sequence of Beta-2 adrenergic receptor (P07550 whole entry): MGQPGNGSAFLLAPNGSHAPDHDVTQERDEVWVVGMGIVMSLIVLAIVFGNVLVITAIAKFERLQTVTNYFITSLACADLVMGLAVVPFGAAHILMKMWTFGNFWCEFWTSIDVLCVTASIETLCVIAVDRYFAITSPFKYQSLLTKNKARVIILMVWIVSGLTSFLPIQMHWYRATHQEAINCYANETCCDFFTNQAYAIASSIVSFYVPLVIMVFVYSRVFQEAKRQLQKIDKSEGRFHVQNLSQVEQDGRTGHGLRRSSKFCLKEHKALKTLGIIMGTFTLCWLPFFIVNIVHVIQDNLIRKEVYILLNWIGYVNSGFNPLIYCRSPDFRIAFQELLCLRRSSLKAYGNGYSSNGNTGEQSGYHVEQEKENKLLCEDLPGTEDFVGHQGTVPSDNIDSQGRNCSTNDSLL

[3] = biological target: Beta-1 adrenergic receptor (Homo sapiens, UniProt P08588); assay: Antagonist activity at human beta1 adrenergic receptor expressed in HEK293 cells co-expressing Galpha16 assessed as inhibition of isoproterenol-induced intercellular calcium mobilization pre-incubated for 10 mins before isoproterenol addition by Fluo-4AM dye-based fluorescence assay; format: functional, cell-based; conditions: read-out: EC50 (the source's name); how it was run: as §2
Sequence of Beta-1 adrenergic receptor (P08588 whole entry): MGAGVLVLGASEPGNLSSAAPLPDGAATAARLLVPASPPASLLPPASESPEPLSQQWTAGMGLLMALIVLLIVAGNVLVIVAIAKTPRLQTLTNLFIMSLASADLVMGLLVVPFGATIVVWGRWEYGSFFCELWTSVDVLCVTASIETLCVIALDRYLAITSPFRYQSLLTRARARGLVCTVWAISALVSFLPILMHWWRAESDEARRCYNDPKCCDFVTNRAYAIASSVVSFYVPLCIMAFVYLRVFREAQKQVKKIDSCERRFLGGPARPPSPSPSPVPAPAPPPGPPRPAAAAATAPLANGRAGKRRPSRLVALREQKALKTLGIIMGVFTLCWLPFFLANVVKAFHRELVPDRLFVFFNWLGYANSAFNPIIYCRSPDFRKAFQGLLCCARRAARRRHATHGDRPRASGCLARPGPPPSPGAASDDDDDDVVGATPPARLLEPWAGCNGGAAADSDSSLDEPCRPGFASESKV

[4] = biological target: Beta-3 adrenergic receptor (Mus musculus) (UniProt P25962); assay: Antagonist activity at beta3 adrenergic receptor in mouse 3T3L1 cells assessed as inhibition of isoproterenol-induced lipolysis by measuring glycerol accumulation after 2 hrs; format: functional, cell-based
Sequence of Beta-3 adrenergic receptor (Mus musculus) (P25962 whole entry): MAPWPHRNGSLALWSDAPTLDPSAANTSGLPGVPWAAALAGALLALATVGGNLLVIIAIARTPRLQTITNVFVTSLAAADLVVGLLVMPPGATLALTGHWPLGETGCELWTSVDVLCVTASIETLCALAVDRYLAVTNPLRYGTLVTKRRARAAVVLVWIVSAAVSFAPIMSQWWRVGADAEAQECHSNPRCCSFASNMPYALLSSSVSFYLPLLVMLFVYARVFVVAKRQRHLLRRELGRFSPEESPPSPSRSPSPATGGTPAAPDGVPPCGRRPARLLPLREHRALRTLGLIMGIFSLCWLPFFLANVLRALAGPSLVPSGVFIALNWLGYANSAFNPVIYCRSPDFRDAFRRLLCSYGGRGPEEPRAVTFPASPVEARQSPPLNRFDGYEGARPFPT
How it was run: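 3T3-L1 preadipocytes were grown on gelatin to confluence, then differentiated with 10 µg/ml insulin, 1 µM dexamethasone and 0.5 mM IBMX for 48 hr, followed by insulin alone for 48 hr. Mature adipocytes were washed and given phenol red-free DMEM with 2% fatty acid-free BSA and 1 µM isoproterenol ± antagonist for 2 hr. Glycerol in cleared medium was read by kit at 550 nm. Mean ± SE, three independent experiments.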

Homo sapiens [5] = species on record: Homo sapiens; assay: Selectivity ratio of EC50 for displacement of [125I]iodocyanopindolol for human beta1 adrenergic receptor expressed in CHO dhfr cell membranes to EC50 for displacement of [125I]iodocyanopindolol from human beta3 adrenergic receptor expressed in CHO dhfr cell membranes
Homo sapiens [6] = species on record: Homo sapiens; assay: Selectivity ratio of EC50 for displacement of [125I]iodocyanopindolol for human beta2 adrenergic receptor expressed in CHO dhfr cell membranes to EC50 for displacement of [125I]iodocyanopindolol from human beta3 adrenergic receptor expressed in CHO dhfr cell membranes
Homo sapiens [7] = species on record: Homo sapiens; assay: Selectivity index, ratio of EC50 for human beta2 adrenergic receptor to EC50 for human beta3 adrenergic receptor
Homo sapiens [8] = species on record: Homo sapiens; assay: Selectivity index, ratio of EC50 for human beta1 adrenergic receptor to EC50 for human beta3 adrenergic receptor
Mus musculus [9] = assay: Antitumor activity against mouse C26 cells xenografted in BALB/c mouse assessed as decrease in tumor volume at 2.5 mg/kg, ip dosed daily for 13 days; format: functional, organism-based
Mus musculus [10] = assay: Antilipolytic activity against mouse C26 cells xenografted in BALB/c mouse assessed as reduction in lipolysis of body fat by measuring glycerol content in serum at 2.5 mg/kg, ip dosed daily for 13 days; format: functional, organism-based
Mus musculus [11] = assay: Inhibition of tumor-induced body weight loss in BALB/c mouse xenografted with mouse C26 cells assessed as reduction in body weight at 2.5 mg/kg, ip dosed daily for 13 days (reference value: 8.3%); format: functional; parameters: scale not given: the % may be the effect or the level left
[12] = biological target: T1, Beta-3 adrenergic receptor; assay: as §1, with “Potency index, ratio of EC50 for L-748,337 to EC50 for test compound for antagonist” for “Antagonist”; format: functional, cell-based
Target sequence in this assay (P13945 whole entry, looked up): as the sequence (P13945 whole entry) above

Row | SMILES | pIC50 [1] | pIC50 [2] | pIC50 [3] | other results
1 | CCc1ccccc1OC[C@@H](O)CNCCc1ccc(NS(=O)(=O)c2ccccc2)cc1 | 7.95 | 6.02 | 6.52 | –
2 | CCCCCC(=O)Nc1ccccc1NC(=O)Nc1ccc(CCNC[C@H](O)COc2cccc3[nH]ccc23)cc1 | 8.68 | – | – | –
3 | CCc1ccccc1OC[C@@H](O)CNCCc1ccc(NC(=O)c2ccccc2)cc1 | 8.11 | 6.53 | 6.91 | –
4 | COC(=O)Nc1ccccc1NC(=O)Nc1ccc(CCNC[C@H](O)COc2cccc3[nH]ccc23)cc1 | 8.58 | – | – | –
5 | O=C(Nc1ccc(CCNC[C@H](O)COc2cccc3[nH]ccc23)cc1)Nc1cccc(F)c1 | 8.53 | – | – | –
6 | COc1cccc(NC(=O)Nc2ccc(CCNC[C@H](O)COc3cccc4[nH]ccc34)cc2)c1 | 8.34 | – | – | –
7 | O=C(Nc1ccc(CCNC[C@H](O)COc2cccc3[nH]ccc23)cc1)c1ccccc1 | 8.85 | 6.93 | 7.44 | –
8 | CC(=O)NCc1cccc(OC[C@@H](O)CNCCc2ccc(NS(=O)(=O)c3ccccc3)cc2)c1 | – | – | – | inhibition [4]: Active; Ratio EC50 (Homo sapiens [5]): > 90; Ratio EC50 (Homo sapiens [6]): 45
9 | O=S(=O)(Nc1ccc(CCNC[C@H](O)COc2cccc3[nH]ccc23)cc1)c1ccccc1 | 8.68 | 6.45 | 7.83 | –
10 | CC(=O)NCc1cccc(OC[C@@H](O)CNCCc2ccc(NC(=O)c3ccccc3)cc2)c1 | 8.11 | 5.22 | 4.00 | –
11 | COC(=O)Nc1ccc(NC(=O)Nc2ccc(CCNC[C@H](O)COc3cccc4[nH]ccc34)cc2)cc1 | 8.85 | – | – | inhibition [4]: Active
12 | O=C(NCCc1ccccc1)Nc1ccc(CCNC[C@H](O)COc2cccc3[nH]ccc23)cc1 | 8.67 | – | – | inhibition [4]: Active
13 | CCc1ccccc1OC[C@@H](O)CNCCc1ccc(NC(=O)Nc2ccccc2)cc1 | 7.26 | 5.85 | 6.37 | –
14 | CCCCCC(=O)Nc1ccc(NC(=O)Nc2ccc(CCNC[C@H](O)COc3cccc4[nH]ccc34)cc2)cc1 | 7.98 | – | – | –
15 | CCCCCC(=O)Nc1cccc(NC(=O)Nc2ccc(CCNC[C@H](O)COc3cccc4[nH]ccc34)cc2)c1 | 8.75 | – | – | –
16 | CCc1ccccc1OC[C@@H](O)CNCCc1ccc(NC(=O)Cc2ccccc2)cc1 | 8.06 | 6.55 | 7.43 | –
17 | COC(=O)Nc1cccc(NC(=O)Nc2ccc(CCNC[C@H](O)COc3cccc4[nH]ccc34)cc2)c1 | 8.78 | – | – | –
18 | COc1ccc(NC(=O)Nc2ccc(CCNC[C@H](O)COc3cccc4[nH]ccc34)cc2)cc1 | 8.83 | – | – | inhibition [4]: Active
19 | CC(=O)NCc1cccc(OC[C@@H](O)CNCCc2ccc(NS(=O)(=O)Nc3ccccc3)cc2)c1 | 8.47 | 5.07 | 6.65 | –
20 | O=C(Nc1ccc(CCNC[C@H](O)COc2cccc3[nH]ccc23)cc1)Nc1ccccc1F | 8.45 | – | – | –
21 | O=C(Cc1ccccc1)Nc1ccc(CCNC[C@H](O)COc2cccc3[nH]ccc23)cc1 | 8.96 | 7.08 | 8.12 | –
22 | CC(=O)NCc1cccc(OC[C@@H](O)CNCCc2ccc(NC(=O)Nc3ccccc3)cc2)c1 | 8.33 | 5.01 | 4.90 | –
23 | COc1ccccc1NC(=O)Nc1ccc(CCNC[C@H](O)COc2cccc3[nH]ccc23)cc1 | 8.07 | – | – | –
24 | CC(=O)NCc1cccc(OC[C@@H](O)CNCCc2ccc(NC(=O)Cc3ccccc3)cc2)c1 | 8.34 | 4.80 | 5.21 | –
25 | CC(C)NC(=O)Nc1ccc(CCNC[C@H](O)COc2cccc3[nH]ccc23)cc1 | 8.99 | – | – | inhibition [4]: Active
26 | O=C(Nc1ccc(CCNC[C@H](O)COc2cccc3[nH]ccc23)cc1)NC1CCCCC1 | 8.54 | – | – | inhibition [4]: Active
27 | O=C(Nc1ccc(F)cc1)Nc1ccc(CCNC[C@H](O)COc2cccc3[nH]ccc23)cc1 | 8.60 | – | – | inhibition [4]: Active
28 | O=C(Nc1ccccc1)Nc1ccc(CCNC[C@H](O)COc2cccc3[nH]ccc23)cc1 | 9.29 | 7.28 | 8.54 | Ratio EC50 (Homo sapiens [7]): 100; Ratio EC50 (Homo sapiens [8]): 6; inhibition [4]: Active; Activity (Mus musculus [9]): Active; Activity (Mus musculus [10]): Active; Activity (Mus musculus [11]): 4.6%; Ratio EC50 [12]: 23

— ChEMBL document CHEMBL4229363, “Design and synthesis of aryloxypropanolamine as β3-adrenergic receptor antagonist in cancer and lipolysis” (Eur J Med Chem, 2018)
